38 sequences from the array DNA melting data of Ke et al. (doi:10.1101/2024.01.08.574731) can be followed below.

Data set [1] is described as follows: folding enthalpy; higher = less favourable; fluorescence melt of hairpins on a sequencing array, two-state fit. The settings on record: sodium 0.088 M. The procedure, abridged: (§1)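 Cy3 signals were normalised both to pre-quench Cy3 and to control constructs. They came from library hairpins carrying annealed Cy3 and quencher oligos on a sequenced MiSeq flow cell, imaged in 50 mM Na-HEPES pH 8.0, 25 mM NaCl, in 2.5 °C steps up to 60 °C. Bootstrapped two-state fits gave melting temperature and folding enthalpy, and four replicates were combined by inverse variance. Fitted temperatures were then raised by 9.35 °C to match UV melts.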

Data set [2] in a line: melting temperature; fluorescence melt of hairpins on a sequencing array, two-state fit, raised by 9.35 °C to match UV melts. The settings on record: sodium 0.088 M. In short, it runs like this:
as §1

Turning to GATCGAACTTCGATC ((((((...)))))), in data set [1], the folding enthalpy is -31.3 kcal/mol. In data set [2], the Tm was 51 °C.
Regarding GATCGAAGGTTCGATC ((((((....)))))), in data set [1], the folding enthalpy was -31.2 kcal/mol. The Tm in data set [2] was found to be 52.1 °C.
In the case of GATCGAATGGTCGATC ((((((....)))))), the folding enthalpy in data set [1] is -20.2 kcal/mol. In addition, the Tm in data set [2] worked out at 51.4 °C.
As for GATCGAATGTCGATC ((((((...)))))), in data set [1], the folding enthalpy was -31.5 kcal/mol. Besides, the Tm in data set [2] came out at 50.6 °C.
The matching figures for GATCGAATTGTCGATC ((((((....)))))): -41.9 kcal/mol and 50 °C.
GATCGACACTTCGATC ((((((....)))))): in data set [1], the folding enthalpy was -48.6 kcal/mol. Further, the Tm in data set [2] stood at 53.4 °C.
As to GATCGACATGTCGATC ((((((....)))))), the folding enthalpy in data set [1] was -41.7 kcal/mol. Besides, the Tm in data set [2] turned out to be 61.3 °C.
The matching figures for GATCGACCCGTCGATC ((((((....)))))): -47.1 kcal/mol and 60.1 °C.
GATCGACCGCTCGATC ((((((....)))))): the folding enthalpy in data set [1] was -45.2 kcal/mol. Besides, the Tm in data set [2] was found to be 51.7 °C.
For GATCGACCGGTCGATC ((((((....)))))) the same measures were -51.5 kcal/mol and 61.5 °C.
For GATCGACCGTTCGATC ((((((....)))))), in data set [1], the folding enthalpy was -46 kcal/mol. In addition, the Tm in data set [2] is 50.7 °C.
The matching figures for GATCGACCTTCGATC ((((((...)))))): -35.6 kcal/mol and 51 °C.
For the sequence GATCGACGAAAGTCAATC (((.(((....))).))), in data set [1], the folding enthalpy is -20.5 kcal/mol. For the same sequence, the Tm in data set [2] was 40.3 °C.
As to GATCGACGAGTCGATC ((((((....)))))), the folding enthalpy in data set [1] was -45.8 kcal/mol. Further, the Tm in data set [2] amounted to 64 °C.
In the case of GATCGACGTCTCGATC ((((((....)))))), the folding enthalpy in data set [1] was -42.3 kcal/mol. For the same sequence, the Tm in data set [2] was found to be 50 °C.
The matching figures for GATCGACTCATCGATC ((((((....)))))): -41.7 kcal/mol and 51.8 °C.
Regarding GATCGACTCCTCGATC ((((((....)))))), the folding enthalpy in data set [1] is -38.6 kcal/mol. In data set [2], the Tm came out at 51.6 °C.
GATCGACTCTTCGATC ((((((....)))))): the folding enthalpy in data set [1] was -39.5 kcal/mol. Further, the Tm in data set [2] worked out at 52.7 °C.
Consider GATCGACTGCTCGATC ((((((....)))))), for which the folding enthalpy in data set [1] was -43.4 kcal/mol. Also, the Tm in data set [2] is 50.9 °C.
Turning to GATCGACTGTCGATC ((((((...)))))), in data set [1], the folding enthalpy was -49 kcal/mol. The Tm in data set [2] stood at 51.4 °C.
For GATCGACTTCTCGATC ((((((....)))))) the same measures were -41 kcal/mol and 51.5 °C.
As for GATCGACTTTCGATC ((((((...)))))), the folding enthalpy in data set [1] is -22.2 kcal/mol. Also, the Tm in data set [2] was determined as 51.7 °C.
As for GATCGAGAACTCGATC ((((((....)))))), in data set [1], the folding enthalpy is -37.6 kcal/mol. For the same sequence, in data set [2], the Tm came out at 57 °C.
On to GATCGAGAGTTCGATC ((((((....)))))), for which, in data set [1], the folding enthalpy is -36.7 kcal/mol. For the same sequence, the Tm in data set [2] amounted to 50.5 °C.
As for GATCGAGCGATCGATC ((((((....)))))), in data set [1], the folding enthalpy is -35.6 kcal/mol. Also, in data set [2], the Tm is 57.5 °C.
Take GATCGAGCGTTCGATC ((((((....)))))): the folding enthalpy in data set [1] was -45.4 kcal/mol. Moreover, the Tm in data set [2] came out at 52.1 °C.
For the sequence GATCGAGCTTTCGATC ((((((....)))))), the folding enthalpy in data set [1] is -35.1 kcal/mol. The Tm in data set [2] turned out to be 52.6 °C.
GATCGAGGCGTCGATC ((((((....)))))): the folding enthalpy in data set [1] was -40.6 kcal/mol. For the same sequence, the Tm in data set [2] amounted to 55.1 °C.
Consider GATCGAGGCTCGATC ((((((...)))))), for which the folding enthalpy in data set [1] is -42.1 kcal/mol. Also, the Tm in data set [2] is 55.5 °C.
GATCGAGGTATCGATC ((((((....)))))): the folding enthalpy in data set [1] is -39.6 kcal/mol. Moreover, in data set [2], the Tm was 58.7 °C.
The matching figures for GATCGAGGTCTCGATC ((((((....)))))): -38.5 kcal/mol and 55.8 °C.
On to GATCGAGGTTCGATC ((((((...)))))), for which the folding enthalpy in data set [1] was -38.6 kcal/mol. Besides, in data set [2], the Tm came to 51.6 °C.
With GATCGAGTTGTCGATC ((((((....)))))), the folding enthalpy in data set [1] is -39.4 kcal/mol. The Tm in data set [2] turned out to be 52.8 °C.
Regarding GATCGAGTTTCGATC ((((((...)))))), the folding enthalpy in data set [1] is -31.4 kcal/mol. In data set [2], the Tm was 53 °C.
On to GATCGATACTCGATC ((((((...)))))), for which the folding enthalpy in data set [1] was -41.3 kcal/mol. For the same sequence, the Tm in data set [2] stood at 51.3 °C.
In the case of GATCGATAGATCGATC ((((((....)))))), the folding enthalpy in data set [1] is -18.9 kcal/mol. For the same sequence, the Tm in data set [2] worked out at 61.1 °C.
As to GATCGATAGTCGATC ((((((...)))))), in data set [1], the folding enthalpy is -30.3 kcal/mol. The Tm in data set [2] was found to be 48.7 °C.
Regarding GATCGATAGTTCGATC ((((((....)))))), the folding enthalpy in data set [1] was -39.3 kcal/mol. In addition, the Tm in data set [2] is 50.8 °C.
